Results published in ChEMBL document CHEMBL1926607 (J Med Chem, 2011).

Molecular target: T1, Adrenergic receptor alpha-1 (Rattus norvegicus, UniProt P15823+P23944+P43140)
T1 sequence (P15823 whole entry): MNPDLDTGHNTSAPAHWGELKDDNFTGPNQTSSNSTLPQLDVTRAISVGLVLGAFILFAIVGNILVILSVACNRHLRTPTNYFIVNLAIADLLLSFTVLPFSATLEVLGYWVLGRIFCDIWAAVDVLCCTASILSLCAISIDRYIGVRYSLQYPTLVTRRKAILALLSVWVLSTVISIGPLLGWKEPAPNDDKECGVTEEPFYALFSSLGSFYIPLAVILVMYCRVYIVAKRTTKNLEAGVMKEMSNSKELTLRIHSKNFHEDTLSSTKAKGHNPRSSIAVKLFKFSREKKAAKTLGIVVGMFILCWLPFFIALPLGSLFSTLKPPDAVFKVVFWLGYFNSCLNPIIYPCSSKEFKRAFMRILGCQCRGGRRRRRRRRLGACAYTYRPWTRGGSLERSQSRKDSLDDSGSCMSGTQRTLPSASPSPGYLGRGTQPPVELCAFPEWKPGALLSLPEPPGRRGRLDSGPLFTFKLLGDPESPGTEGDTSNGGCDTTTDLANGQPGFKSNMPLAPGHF
T1 sequence (P23944 whole entry): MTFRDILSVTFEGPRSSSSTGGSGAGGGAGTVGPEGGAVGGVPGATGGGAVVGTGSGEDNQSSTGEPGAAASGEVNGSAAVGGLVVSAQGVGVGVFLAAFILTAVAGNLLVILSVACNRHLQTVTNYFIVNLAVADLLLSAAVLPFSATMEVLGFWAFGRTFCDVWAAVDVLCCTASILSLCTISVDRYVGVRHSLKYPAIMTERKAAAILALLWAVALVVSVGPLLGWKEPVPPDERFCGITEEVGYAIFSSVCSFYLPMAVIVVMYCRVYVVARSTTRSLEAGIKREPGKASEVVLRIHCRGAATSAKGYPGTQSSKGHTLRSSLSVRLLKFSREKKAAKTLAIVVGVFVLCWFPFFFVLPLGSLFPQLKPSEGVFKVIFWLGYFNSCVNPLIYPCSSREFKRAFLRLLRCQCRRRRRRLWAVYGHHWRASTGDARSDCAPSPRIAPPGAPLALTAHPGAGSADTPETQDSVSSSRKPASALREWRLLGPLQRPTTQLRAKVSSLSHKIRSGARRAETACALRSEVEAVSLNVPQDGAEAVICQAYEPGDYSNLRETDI
T1 sequence (P43140 whole entry): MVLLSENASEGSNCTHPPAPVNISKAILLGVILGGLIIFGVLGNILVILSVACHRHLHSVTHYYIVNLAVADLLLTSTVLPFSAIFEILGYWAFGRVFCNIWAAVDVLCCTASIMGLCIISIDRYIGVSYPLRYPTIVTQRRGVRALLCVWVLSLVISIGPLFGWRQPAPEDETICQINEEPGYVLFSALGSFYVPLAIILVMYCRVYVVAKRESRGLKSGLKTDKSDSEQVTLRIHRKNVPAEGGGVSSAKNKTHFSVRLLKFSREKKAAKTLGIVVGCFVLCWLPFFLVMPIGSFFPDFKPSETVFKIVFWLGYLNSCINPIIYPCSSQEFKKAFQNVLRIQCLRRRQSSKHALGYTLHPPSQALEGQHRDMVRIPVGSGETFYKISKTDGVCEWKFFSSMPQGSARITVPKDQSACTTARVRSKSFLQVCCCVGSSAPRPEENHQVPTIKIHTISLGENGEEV
Test: Displacement of [3H]prazosin from alpha1 adrenoceptor in Sprague-Dawley albinus rat cerebral cortex membranes after 30 mins
Format: cell membranes, Membrane
How it was run: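 Rat cerebral cortex membranes (about 250 μg protein; male Sprague–Dawley, 180–200 g) in 50 mM Tris-HCl with 10 mM MgCl2, pH 7.4. Incubation was 30 min at 25 °C with 0.2 nM [3H]prazosin and six competitor concentrations. Nonspecific binding was set with 10 μM phentolamine.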

## Cl.O=C1C2CCCN2C(=O)CN1CCCCNCC1CCc2ccccc2O1 (stereo unspecified)
  Ki: 107 nM
